Results gathered from unrelated publications.
Compare with care: the assays were run in different laboratories.
Medium: Caco-2

With `CCn1c(=O)c2c(nc(S)n2C)n(C)c1=O` the Papp A→B was 2.7 ×10⁻⁶ cm/s (10 µM; 2 h).
`C[C@H]1O[C@@H](O[C@H]2[C@@H](O)C[C@H](O[C@H]3[C@@H](O)C[C@H](O[C@H]4CC[C@@]5(C)[C@H](CC[C@@H]6[C@@H]5C[C@@H](O)[C@]5(C)[C@@H](C7=CC(=O)OC7)CC[C@]65O)C4)O[C@@H]3C)O[C@@H]2C)C[C@H](O)[C@@H]1O` has a Papp A→B of 0.11 ×10⁻⁶ cm/s (10 µM; 2 h; pH 7.4).
For `C[C@H]1O[C@@H](O[C@H]2[C@@H](O)C[C@H](O[C@H]3[C@@H](O)C[C@H](O[C@H]4CC[C@@]5(C)[C@H](CC[C@@H]6[C@@H]5C[C@@H](O)[C@]5(C)[C@@H](C7=CC(=O)OC7)CC[C@]65O)C4)O[C@@H]3C)O[C@@H]2C)C[C@H](O)[C@@H]1O`, the Papp A→B was 1.3 ×10⁻⁶ cm/s (5 µM; 1 h).
With `CC#Cc1cncc(-c2ccc3c(c2)[C@@]2(N=C(C)C(N)=N2)[C@]2(CC[C@H](OC)CC2)C3)c1` the Papp A→B was 34.8 ×10⁻⁶ cm/s.
`Cn1c(=O)c2c(nc(S)n2C)n(C)c1=O` gave a Papp A→B of 0.9 ×10⁻⁶ cm/s (10 µM; 2 h).
The Papp A→B of `CC(C)NCC(O)COc1cccc2ccccc12` (stereo not shown) is reported as 46.5 ×10⁻⁶ cm/s.
The Papp A→B of `CO[C@@H](C[C@H]1C(C)=CC[C@@H]2[C@]3(C)C[C@H](O[C@@H]4O[C@@H](C)[C@H](OC(=O)c5cccc(O)c5)[C@@H](O[C@@H]5O[C@H](CO)[C@@H](O)[C@H](O)[C@H]5NC(C)=O)[C@H]4O)[C@@H](O)C(C)(C)[C@H]3CC[C@]21C)[C@H](N)C(=O)O.O=C(O)C(F)(F)F` is reported as 0.01 ×10⁻⁶ cm/s (5 µM; 1 h).
The Papp A→B of `O=C(O)COc1cccc(Oc2ccc(-c3noc(-c4ccc(O)cc4)n3)cc2)c1` is reported as 5.3 ×10⁻⁶ cm/s (2 h; pH 7.4).
For `C[C@H]1O[C@@H](O[C@H]2[C@@H](O)C[C@H](O[C@H]3[C@@H](O)C[C@H](O[C@H]4CC[C@@]5(C)[C@H](CC[C@@H]6[C@@H]5C[C@@H](O)[C@]5(C)[C@@H](C7=CC(=O)OC7)CC[C@]65O)C4)O[C@@H]3C)O[C@@H]2C)C[C@H](O)[C@@H]1O`, the Papp A→B was 0.0218 ×10⁻⁶ cm/s.
For `Cc1ncsc1-c1ccc(CNC(=O)[C@@H]2C[C@@H](O)CN2C(=O)[C@@H](NC(=O)C2(F)CC2)C(C)(C)C)c(OCCOCCOCCN2CCN(c3cc(-c4ccccc4O)nnc3N)CC2)c1`, the Papp A→B was 0.11 ×10⁻⁶ cm/s (2 h; pH 7.2).
With `COc1cc(F)ccc1-c1ncnc(Nc2cccc(C[S@](C)(=N)=O)c2)n1` the Papp A→B was 3.5 ×10⁻⁶ cm/s (2 µM; 2 h; pH 7.2).
For `CC(C)c1cccc2c(-c3ccccc3)cc(-c3ccc(-c4ccc(C(=O)O)cc4)[nH]3)nc12`, the Papp A→B was 1.61 ×10⁻⁶ cm/s.
The Papp A→B of `COCCc1ccc(OCC(O)CNC(C)C)cc1` (stereo not shown) is reported as 13.3 ×10⁻⁶ cm/s (pH 6.5).
`O=C(COCc1cccnc1)C12CC3CC(CC(C3)C1)C2` has a Papp A→B of 6.3 ×10⁻⁶ cm/s (20 µM).
`C=CC(=O)Nc1cc(Nc2nccc(-c3cn(C)c4ccccc34)n2)c(OC)cc1N(C)CCN(C)C` has a Papp A→B of 12.5 ×10⁻⁶ cm/s (pH 6.5).
With `CCC(=O)N[C@H]1Cc2cccc(C(=O)OCOC(=O)C(CC)CC)c2OB1O` the Papp A→B was 8.25 ×10⁻⁶ cm/s (5 µM; 2 h; pH 7.4).
